The source of these data is paper PMC10693930 (Biochemistry, 2023).

For test [1], the target named is T1, K46A SaPC (Staphylococcus aureus, UniProt A0A0H3JRU9, K46A). Put plainly: ADP phosphorylation assay. It is filed as biochemical. Conditions: up to 1 mM acetyl-CoA.
Test [2] addresses T2, E418A SaPC (Staphylococcus aureus, UniProt A0A0H3JRU9, E418A). Put plainly: Pyruvate carboxylation assay. It is filed as biochemical. Conditions: up to 4 mM acetyl-CoA and 30 mM CoA.
Test [3] addresses T2, E418A SaPC. Put plainly: ADP phosphorylation assay. It is filed as biochemical. Conditions: up to 1 mM acetyl-CoA.
Test [4] addresses T1, K46A SaPC. Put plainly: Pyruvate carboxylation assay. It is filed as biochemical. Conditions: for ratio (Ka CoA / Ka acetyl-CoA): discrimination of acetyl-CoA over CoA.
For test [5], the target named is T3, WT SaPC (Staphylococcus aureus, UniProt A0A0H3JRU9). Put plainly: ADP phosphorylation assay. It is filed as biochemical.
Test [6] addresses T3, WT SaPC. Put plainly: Pyruvate carboxylation assay. It is filed as biochemical. Conditions: for increase of apparent Ka in the presence of L-aspartate: 20 mM L-aspartate vs none; for ratio (Ka CoA / Ka acetyl-CoA): discrimination of acetyl-CoA over CoA; for EC50: Ka (apparent activation constant).
The target of test [7] is T4, R21A SaPC (Staphylococcus aureus, UniProt A0A0H3JRU9, R21A). Briefly: Pyruvate carboxylation assay. It is filed as biochemical. Particulars: for ratio (Ka CoA / Ka acetyl-CoA): discrimination of acetyl-CoA over CoA.
Test [8] concerns the target T5, K411A SaPC (Staphylococcus aureus, UniProt A0A0H3JRU9, K411A). Put plainly: Pyruvate carboxylation assay. It is filed as biochemical.
The target of test [9] is T4, R21A SaPC. Briefly: ADP phosphorylation assay. It is filed as biochemical. Conditions: up to 1 mM acetyl-CoA.
The test system of test [10] is SaPC. Particulars: cited from earlier work.
Test [11] has as its system PC. Particulars: depends on the organism; cited from earlier work.
In test [12] the target is T5, K411A SaPC. Briefly: ADP phosphorylation assay. It is filed as biochemical.
Test [13] deals with T1, K46A SaPC. Put plainly: Pyruvate carboxylation inhibition assay with CT domain inhibitors. It is filed as biochemical. Particulars: 2.5 mM acetyl-CoA vs none.
For test [14], the target named is T2, E418A SaPC. The test is described as above. It is filed as biochemical.
For test [15], the target named is T3, WT SaPC. Put plainly: Pyruvate carboxylation inhibition assay with CT domain inhibitors. It is filed as biochemical. In outline:
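WT SaPC (5 μg/mL) was pre-incubated with inhibitor and acetyl-CoA, and the reaction was started with 10× substrate mix (final 25 mM NaHCO3, 2.5 mM ATP, 12 mM pyruvate). MDH-coupled (10 U/mL MDH, 0.12 mM NADH); change in A340 monitored. Inhibitor 0–1 mM or 0–50 mM by compound. MDH-only controls. Triplicate; SD of three trials.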

Test [16] has as its target T4, R21A SaPC. Briefly: Pyruvate carboxylation inhibition assay with CT domain inhibitors. It is filed as biochemical. Particulars: 2.5 mM acetyl-CoA vs none.
The mark [17] stands for this setting: Acyl-CoA + 20 mM L-aspartate, Table 1.

On to `CC(=O)SCCNC(=O)CCNC(=O)[C@H](O)C(C)(C)COP(=O)(O)OP(=O)(O)OC[C@H]1O[C@@H](n2cnc3c(N)ncnc32)[C@H](O)[C@@H]1OP(=O)(O)O` [Acetyl-CoA], for which the “activation of ADP phosphorylation” value in [1], in test [3] and in [9] was “unable to be activated” throughout. Also, the “activation of pyruvate carboxylation” value in test [2] is “unresponsive to activation”. The “Ka (apparent activation constant)” value in test [4] (K46A SaPC) was 340 ± 30 µM; in [5] (WT SaPC, ADP phosphorylation by carbamoyl phosphate) it was 15 ± 6 µM; in test [6] (setting [17]), 4.1 ± 0.3 µM; in test [6] (Acyl-CoA alone, Table 1, fit to Equation 1 (3′5′ diphosphoadenosine: Equation 2)), 1.5 ± 0.1 µM; in test [6] (WT SaPC, Table 2 series) it was 1.5 ± 0.1 µM; in [7] (R21A SaPC) it was 340 ± 50 µM. Besides, the “Ka (apparent activation constant)” value in test [8] (K411A SaPC) stood at 5.8 ± 0.2 µM. Also, the “ratio (Ka CoA / Ka acetyl-CoA)” value in test [4] (K46A SaPC) is given as 4; in test [4] (K46A SaPC, listed as acetyl-CoA), 4 – 5; in test [6] (WT SaPC) it was 33; in [6] (WT SaPC, listed as acetyl-CoA), ~ 30; in [7] (R21A SaPC), 5; in test [7] (R21A SaPC, listed as acetyl-CoA) it was 4 – 5. The “ratio (Ka CoA / Ka acetyl-CoA)” value in test [8] (K411A SaPC, discrimination of acetyl-CoA over CoA) is reported as 17. Besides, the “concentration giving slight inhibition of ADP phosphorylation” value in test [5] (in all cases, including WT (Figure S4)) was “greater than 4 mM”. In addition, the “h (Hill coefficient)” value in [6] (setting [17]) came out at 3.3 ± 0.6; in test [6] (Acyl-CoA alone, Table 1) it was 1.5 ± 0.1. The “increase of apparent Ka in the presence of L-aspartate” value in test [6] (WT SaPC) is ~ 4 fold. The “greater affinity than CoA” value in test [10] is reported as ~ 100 fold. Moreover, the “increase of binding affinity by the acetyl moiety” value in test [10] is ~ 80 fold. The “increase of kcat in the presence of activator” value in [10] is recorded as 5-10 fold; in [11], “up to 35 fold”.
A word on the EC50: it is the concentration at which the effect is half-maximal. Regarding `CC(C)(COP(=O)(O)OP(=O)(O)OC[C@H]1O[C@@H](n2cnc3c(N)ncnc32)[C@H](O)[C@@H]1OP(=O)(O)O)[C@@H](O)C(=O)NCCC(=O)NCCS` [CoA], in test [2], the “activation of pyruvate carboxylation” value is “unresponsive to activation”. Moreover, the EC50 in [4] was determined as 1500 ± 100 µM; in test [12], 420 ± 30 µM; in [5], 320 ± 30 µM; in test [6] (setting [17]), 130 ± 10 µM; in test [6] (WT SaPC, Table 2 series), 49 ± 7 µM; in test [7] it was 1800 ± 53 µM. The EC50 in test [8] came to 100 ± 4.8 µM. The “h (Hill coefficient)” value in test [6] (setting [17]) stood at 1.8 ± 0.2; in test [6] (Acyl-CoA alone, Table 1), 1.4 ± 0.2. Further, the “increase of apparent Ka in the presence of L-aspartate” value in test [6] (WT SaPC) is recorded as ~ 4 fold.
In the case of `O=C(O)C(=O)O` [oxalate], the “increase in the IC50 for oxalate inhibition” value in test [13] is given as 8 fold; in test [15] (WT SaPC, acetyl-CoA at ~7 times the Ka value (10 μM, Figure 6C)), ~ 6 fold; in test [15] (WT SaPC, in the presence of CoA (500 μM, Figure 6B)), ~ 13 fold; in test [15] (WT SaPC, saturating acetyl-CoA vs none), greater than 20 fold; in test [16] it was 8 fold. The “inhibition of pyruvate carboxylation” value in test [14] is “inhibited”. The “change of inhibition in the presence of acetyl-CoA” value in test [14] (500 μM acetyl-CoA) is recorded as “unchanged”. Further, the “change of potency in the presence of acetyl-CoA” value in test [15] (SaPC, CT domain inhibitors) was “significantly reduced potency”. The “change of the IC50 for oxalate inhibition” value in test [15] (WT SaPC, in the presence of L-aspartate (5 mM, Figure 6B)) is listed as “did not alter”.
